Experiments:
Type in all cases: functional
Parameters in all cases: scale not given: the % may be the effect or the level left
KM12 = assay: Growth inhibition of human KM12 cells assessed tumor cell growth at 10^-5 M
Outline: (§1)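 NCI 60-human-tumor-cell-line panel screen. Each compound was tested at a single concentration of 10^-5 M, and percent growth of tumor cells was recorded for each cell line. Growth inhibition was expressed from these percent-growth values.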

OVCAR-4 = assay: Growth inhibition of human OVCAR4 cells assessed tumor cell growth at 10^-5 M; outline: as §1
MDA-MB-468 = assay: Growth inhibition of human MDA-MB-468 cells assessed tumor cell growth at 10^-5 M; outline: as §1
MDA-MB-231 = assay: Growth inhibition of human MDA-MB-231 cells assessed tumor cell growth at 10^-5 M; outline: as §1
UACC-62 = assay: Growth inhibition of human UACC62 cells assessed tumor cell growth at 10^-5 M
Outline: (§2)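 Single-dose screen at 10^-5 M across the 60 human tumor cell line panel, run to NCI standards. The value is the percent growth of each cell line in the presence of compound. Compounds active at this dose moved on to five-concentration testing (10^-4 to 10^-8 M).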

HL-60(TB) = assay: Growth inhibition of human HL-60(TB) cells assessed tumor cell growth at 10^-5 M
Outline: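 HL-60(TB), part of the 60-line panel, tested at a single concentration of 10^-5 M. The read-out is percent tumor cell growth relative to untreated growth.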

NCI-H460 = assay: Growth inhibition of human NCI-H460 cells assessed tumor cell growth at 10^-5 M; outline: as §1
MCF7 = assay: Growth inhibition of human MCF7 cells assessed tumor cell growth at 10^-5 M; outline: as §1
RXF 393 = assay: Growth inhibition of human RXF393 cells assessed tumor cell growth at 10^-5 M; outline: as §1
HT-29 = assay: Growth inhibition of human HT-29 cells assessed tumor cell growth at 10^-5 M; outline: as §1
U-251 = assay: Growth inhibition of human U251 cells assessed tumor cell growth at 10^-5 M; outline: as §2
SK-MEL-5 = assay: Growth inhibition of human SK-MEL-5 cells assessed tumor cell growth at 10^-5 M; outline: as §1
K562 = assay: Growth inhibition of human K562 cells assessed tumor cell growth at 10^-5 M; outline: as §1
OVCAR-3 = assay: Growth inhibition of human OVCAR3 cells assessed tumor cell growth at 10^-5 M; outline: as §1
SN12C = assay: Growth inhibition of human SN12C cells assessed tumor cell growth at 10^-5 M; outline: as §1
T47D = assay: Growth inhibition of human T47D cells assessed tumor cell growth at 10^-5 M; outline: as §2
NCI-H322M = assay: Growth inhibition of human NCI-H322M cells assessed tumor cell growth at 10^-5 M; outline: as §1
SK-OV-3 = assay: Growth inhibition of human SKOV3 cells assessed tumor cell growth at 10^-5 M; outline: as §1
SK-MEL-28 = assay: Growth inhibition of human SK-MEL-28 cells assessed tumor cell growth at 10^-5 M; outline: as §1
SNB-19 = assay: Growth inhibition of human SNB19 cells assessed tumor cell growth at 10^-5 M; outline: as §2
SNB-75 = assay: Growth inhibition of human SNB75 cells assessed tumor cell growth at 10^-5 M; outline: as §2
MDA-MB-435 = assay: Growth inhibition of human MDA-MB-435 cells assessed tumor cell growth at 10^-5 M; outline: as §1
LOX IMVI = assay: Growth inhibition of human LOXIMVI cells assessed tumor cell growth at 10^-5 M; outline: as §1
SF-268 = assay: Growth inhibition of human SF268 cells assessed tumor cell growth at 10^-5 M; outline: as §1
SF-295 = assay: Growth inhibition of human SF295 cells assessed tumor cell growth at 10^-5 M; outline: as §1
A549 = assay: Growth inhibition of human A549 cells assessed tumor cell growth at 10^-5 M; outline: as §1
M14 = assay: Growth inhibition of human M14 cells assessed tumor cell growth at 10^-5 M; outline: as §1
HCT-116 = assay: Growth inhibition of human HCT116 cells assessed tumor cell growth at 10^-5 M; outline: as §1
HCT-15 = assay: Growth inhibition of human HCT15 cells assessed tumor cell growth at 10^-5 M; outline: as §1
NCI-H23 = assay: Growth inhibition of human NCI-H23 cells assessed tumor cell growth at 10^-5 M; outline: as §1
NCI-H522 = assay: Growth inhibition of human NCI-H522 cells assessed tumor cell growth at 10^-5 M; outline: as §1
SR = assay: Growth inhibition of human SR cells assessed tumor cell growth at 10^-5 M; outline: as §2
Malme-3M = assay: Growth inhibition of human MALME-3M cells assessed tumor cell growth at 10^-5 M; outline: as §1
NCI-H226 = assay: Growth inhibition of human NCI-H226 cells assessed tumor cell growth at 10^-5 M; outline: as §1
UO-31 = assay: Growth inhibition of human UO31 cells assessed tumor cell growth at 10^-5 M; outline: as §2
MOLT-4 = assay: Growth inhibition of human MOLT4 cells assessed tumor cell growth at 10^-5 M; outline: as §1
786-0 = assay: Growth inhibition of human 786-0 cells assessed tumor cell growth at 10^-5 M; outline: as §1
SW-620 = assay: Growth inhibition of human SW620 cells assessed tumor cell growth at 10^-5 M; outline: as §2
ACHN = assay: Growth inhibition of human ACHN cells assessed tumor cell growth at 10^-5 M; outline: as §1
A498 = assay: Growth inhibition of human A498 cells assessed tumor cell growth at 10^-5 M; outline: as §1
SF-539 = assay: Growth inhibition of human SF539 cells assessed tumor cell growth at 10^-5 M; outline: as §1
HOP-62 = assay: Growth inhibition of human HOP62 cells assessed tumor cell growth at 10^-5 M; outline: as §1
EKVX = assay: Growth inhibition of human EKVX cells assessed tumor cell growth at 10^-5 M; outline: as §1
SK-MEL-2 = assay: Growth inhibition of human SK-MEL-2 cells assessed tumor cell growth at 10^-5 M; outline: as §1
IGROV-1 = assay: Growth inhibition of human IGROV1 cells assessed tumor cell growth at 10^-5 M; outline: as §1
COLO 205 = assay: Growth inhibition of human COLO205 cells assessed tumor cell growth at 10^-5 M; outline: as §1
CAKI-1 = assay: Growth inhibition of human Caki1 cells assessed tumor cell growth at 10^-5 M; outline: as §1
DU-145 = assay: Growth inhibition of human DU145 cells assessed tumor cell growth at 10^-5 M; outline: as §1
PC-3 = assay: Growth inhibition of human PC3 cells assessed tumor cell growth at 10^-5 M; outline: as §1
OVCAR-5 = assay: Growth inhibition of human OVCAR5 cells assessed tumor cell growth at 10^-5 M; outline: as §1
TK-10 = assay: Growth inhibition of human TK10 cells assessed tumor cell growth at 10^-5 M; outline: as §2
[1] = Growth inhibition of human […] cells assessed tumor cell growth at 10^-5 M; outline: as §1
NCI/ADR-RES = assay: Growth inhibition of human NCI/ADR-RES cells assessed tumor cell growth at 10^-5 M; outline: as §1
OVCAR-8 = assay: Growth inhibition of human OVCAR8 cells assessed tumor cell growth at 10^-5 M; outline: as §1
[2] = Growth inhibition of human Hs 578T cells assessed tumor cell growth at 10^-5 M; outline: as §1

Question: Which results are given for O=C1/C(=C\c2cn(C(=O)c3ccc(Cl)cc3)c3ccccc23)c2ccccc2N1C(=O)c1ccc(Cl)cc1?
Answer: Activity (KM12): 24.2%; Activity (OVCAR-4): 71.9%; Activity (MDA-MB-468): 51.7%; Activity (MDA-MB-231): 81.2%; Activity (UACC-62): 88.9%; Activity (HL-60(TB)): 54.1%; Activity (NCI-H460): 86%; Activity (MCF7): 71.1%; Activity (RXF 393): 83.2%; Activity (HT-29): 70.4%; Activity (U-251): 74.1%; Activity (SK-MEL-5): 74.8%; Activity (K562): 83.8%; Activity (OVCAR-3): 84.2%; Activity (SN12C): 80.7%; Activity (T47D): 61.7%; Activity (NCI-H322M): 98.5%; Activity (SK-OV-3): 77%; Activity (SK-MEL-28): 103%; Activity (SNB-19): 98.2%; Activity (SNB-75): 54.4%; Activity (MDA-MB-435): 97.5%; Activity (LOX IMVI): 67.7%; Activity (SF-268): 77.5%; Activity (SF-295): 101.9%; Activity (A549): 63.2%; Activity (M14): 79.1%; Activity (HCT-116): 65.1%; Activity (HCT-15): 65.8%; Activity (NCI-H23): 83.1%; Activity (NCI-H522): 6%; Activity (SR): 56.1%; Activity (Malme-3M): 126%; Activity (NCI-H226): 89.4%; Activity (UO-31): 64.4%; Activity (MOLT-4): 61.5%; Activity (786-0): 93.7%; Activity (SW-620): 93.1%; Activity (ACHN): 63.2%; Activity (A498): 81%; Activity (SF-539): 67.3%; Activity (HOP-62): 61.3%; Activity (EKVX): 70.7%; Activity (SK-MEL-2): 49.8%; Activity (IGROV-1): 80%; Activity (COLO 205): 104.7%; Activity (CAKI-1): 73.8%; Activity (DU-145): 85%; Activity (PC-3): 65.7%; Activity (OVCAR-5): 114.7%; Activity (TK-10): 55.3%; Activity [1]: 57.4%; Activity (NCI/ADR-RES): 83.4%; Activity (OVCAR-8): 78.6%; Activity [2]: 80.5%

Question: Which Activity (KM12) does the source give for Cc1ccc(S(=O)(=O)N2C(=O)/C(=C\c3cn(S(=O)(=O)c4ccc(C)cc4)c4ccccc34)c3ccccc32)cc1 here?
Answer: 103.9%

Question: What about the Activity (OVCAR-4) of the same compound?
Answer: 100.5%

Question: And the Activity (MDA-MB-468)?
Answer: 103.8%

Question: What about the Activity (MDA-MB-231) of the same compound?
Answer: 84.2%

Question: And the Activity (UACC-62)?
Answer: 82.1%

Question: What about the Activity (HL-60(TB)) of the same compound?
Answer: 85.6%

Question: What about the Activity (NCI-H460) of the same compound?
Answer: 93.2%

Question: What about the Activity (MCF7) of the same compound?
Answer: 93.9%

Question: What about the Activity (RXF 393) of the same compound?
Answer: 77%

Question: What about the Activity (HT-29) of the same compound?
Answer: 90%

Question: And the Activity (U-251)?
Answer: 76.2%

Question: What about the Activity (SK-MEL-5) of the same compound?
Answer: 98.1%

Question: And the Activity (K562)?
Answer: 83.9%

Question: What about the Activity (OVCAR-3) of the same compound?
Answer: 107.8%

Question: What about the Activity (SN12C) of the same compound?
Answer: 98.9%

Question: And the Activity (T47D)?
Answer: 94.8%

Question: What about the Activity (NCI-H322M) of the same compound?
Answer: 102.4%

Question: What about the Activity (SK-OV-3) of the same compound?
Answer: 81%

Question: And the Activity (SK-MEL-28)?
Answer: 100.5%

Question: What about the Activity (SNB-19) of the same compound?
Answer: 82.9%

Question: And the Activity (SNB-75)?
Answer: 40.2%

Question: And the Activity (MDA-MB-435)?
Answer: 109.2%

Question: What about the Activity (LOX IMVI) of the same compound?
Answer: 82.3%

Question: What about the Activity (SF-268) of the same compound?
Answer: 84.9%

Question: And the Activity (SF-295)?
Answer: 91.8%

Question: What about the Activity (A549) of the same compound?
Answer: 87.4%

Question: And the Activity (M14)?
Answer: 100.7%

Question: What about the Activity (HCT-116) of the same compound?
Answer: 83.1%

Question: What about the Activity (HCT-15) of the same compound?
Answer: 97.4%

Question: What about the Activity (NCI-H23) of the same compound?
Answer: 96.5%

Question: And the Activity (NCI-H522)?
Answer: 49.7%

Question: What about the Activity (SR) of the same compound?
Answer: 70.4%

Question: And the Activity (Malme-3M)?
Answer: 97.7%

Question: And the Activity (NCI-H226)?
Answer: 97.5%

Question: What about the Activity (UO-31) of the same compound?
Answer: 77.1%

Question: And the Activity (MOLT-4)?
Answer: 90.4%

Question: What about the Activity (786-0) of the same compound?
Answer: 71.2%

Question: What about the Activity (SW-620) of the same compound?
Answer: 94.8%

Question: And the Activity (ACHN)?
Answer: 91.3%

Question: What about the Activity (A498) of the same compound?
Answer: 96.8%

Question: What about the Activity (SF-539) of the same compound?
Answer: 88%

Question: And the Activity (HOP-62)?
Answer: 80.2%

Question: What about the Activity (EKVX) of the same compound?
Answer: 99.9%

Question: What about the Activity (SK-MEL-2) of the same compound?
Answer: 68.1%

Question: And the Activity (IGROV-1)?
Answer: 105%

Question: What about the Activity (COLO 205) of the same compound?
Answer: 107.3%

Question: What about the Activity (CAKI-1) of the same compound?
Answer: 89.6%

Question: What about the Activity (DU-145) of the same compound?
Answer: 100%

Question: And the Activity (PC-3)?
Answer: 71.7%

Question: And the Activity (OVCAR-5)?
Answer: 96.2%

Question: And the Activity (TK-10)?
Answer: 65.5%

Question: And the Activity [1]?
Answer: 92.6%

Question: And the Activity (NCI/ADR-RES)?
Answer: 95.6%

Question: And the Activity (OVCAR-8)?
Answer: 76%

Question: What about the Activity [2] of the same compound?
Answer: 74.8%

Source: ChEMBL document CHEMBL1811814, “Synthesis and evaluation of indole, pyrazole, chromone and pyrimidine based conjugates for tumor growth inhibitory activities--development of highly efficacious cytotoxic agents” (Eur J Med Chem, 2010)
